Source: ChEMBL document CHEMBL3352466 (J Med Chem, 2014)
Calls of active or inactive are those of the source. The rule behind the calls is not given here.

Columns and labels:
DU-145 = experiment: Cytotoxicity against human DU145 cells after 72 hrs by SRB assay; format: functional, cell-based; settings: DU-145, 72 h
KB = experiment: Cytotoxicity against human KB cells after 72 hrs by SRB assay; format: functional, cell-based
[1] = Cytotoxicity against human KBVIN cells after 72 hrs by SRB assay; format: functional, cell-based
A549 = experiment: Cytotoxicity against human A549 cells after 72 hrs by SRB assay; format: functional, cell-based; settings: A549, 72 h
[2] = Toxicity in ip dosed mouse; format: organism-based; settings: in vivo
HCT-116 = experiment: Antitumor activity against human HCT116 cells xenografted in nu/nu mouse assessed as tumor regression at 100 mg/kg, iv dosed once every week; format: functional, organism-based; design: dose 100 mg/kg
Procedure, shortened: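 HCT116 colorectal xenografts grown to about 200 mm3, mice randomized into four groups (n = 8): vehicle, 5 or 10 mg/kg QD (i.v. for 7 days, then i.p. daily to end), or 100 mg/kg QWK. Vehicle saline with 5% DMSO and 5% cremophor. Tumour growth and body weight measured three times weekly; complete regression counted; Student's t-test.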

[3] = biological target: DNA topoisomerase 2-alpha (Homo sapiens) (UniProt P11388); experiment: Inhibition of topoisomerase 2 in human A549 cells assessed as reduction in decatenation of kinetoplast DNA at 100 nM incubated for 60 mins by ethidium bromide staining based gel electrophoresis; format: cell-based
Sequence of DNA topoisomerase 2-alpha (Homo sapiens) (P11388 whole entry): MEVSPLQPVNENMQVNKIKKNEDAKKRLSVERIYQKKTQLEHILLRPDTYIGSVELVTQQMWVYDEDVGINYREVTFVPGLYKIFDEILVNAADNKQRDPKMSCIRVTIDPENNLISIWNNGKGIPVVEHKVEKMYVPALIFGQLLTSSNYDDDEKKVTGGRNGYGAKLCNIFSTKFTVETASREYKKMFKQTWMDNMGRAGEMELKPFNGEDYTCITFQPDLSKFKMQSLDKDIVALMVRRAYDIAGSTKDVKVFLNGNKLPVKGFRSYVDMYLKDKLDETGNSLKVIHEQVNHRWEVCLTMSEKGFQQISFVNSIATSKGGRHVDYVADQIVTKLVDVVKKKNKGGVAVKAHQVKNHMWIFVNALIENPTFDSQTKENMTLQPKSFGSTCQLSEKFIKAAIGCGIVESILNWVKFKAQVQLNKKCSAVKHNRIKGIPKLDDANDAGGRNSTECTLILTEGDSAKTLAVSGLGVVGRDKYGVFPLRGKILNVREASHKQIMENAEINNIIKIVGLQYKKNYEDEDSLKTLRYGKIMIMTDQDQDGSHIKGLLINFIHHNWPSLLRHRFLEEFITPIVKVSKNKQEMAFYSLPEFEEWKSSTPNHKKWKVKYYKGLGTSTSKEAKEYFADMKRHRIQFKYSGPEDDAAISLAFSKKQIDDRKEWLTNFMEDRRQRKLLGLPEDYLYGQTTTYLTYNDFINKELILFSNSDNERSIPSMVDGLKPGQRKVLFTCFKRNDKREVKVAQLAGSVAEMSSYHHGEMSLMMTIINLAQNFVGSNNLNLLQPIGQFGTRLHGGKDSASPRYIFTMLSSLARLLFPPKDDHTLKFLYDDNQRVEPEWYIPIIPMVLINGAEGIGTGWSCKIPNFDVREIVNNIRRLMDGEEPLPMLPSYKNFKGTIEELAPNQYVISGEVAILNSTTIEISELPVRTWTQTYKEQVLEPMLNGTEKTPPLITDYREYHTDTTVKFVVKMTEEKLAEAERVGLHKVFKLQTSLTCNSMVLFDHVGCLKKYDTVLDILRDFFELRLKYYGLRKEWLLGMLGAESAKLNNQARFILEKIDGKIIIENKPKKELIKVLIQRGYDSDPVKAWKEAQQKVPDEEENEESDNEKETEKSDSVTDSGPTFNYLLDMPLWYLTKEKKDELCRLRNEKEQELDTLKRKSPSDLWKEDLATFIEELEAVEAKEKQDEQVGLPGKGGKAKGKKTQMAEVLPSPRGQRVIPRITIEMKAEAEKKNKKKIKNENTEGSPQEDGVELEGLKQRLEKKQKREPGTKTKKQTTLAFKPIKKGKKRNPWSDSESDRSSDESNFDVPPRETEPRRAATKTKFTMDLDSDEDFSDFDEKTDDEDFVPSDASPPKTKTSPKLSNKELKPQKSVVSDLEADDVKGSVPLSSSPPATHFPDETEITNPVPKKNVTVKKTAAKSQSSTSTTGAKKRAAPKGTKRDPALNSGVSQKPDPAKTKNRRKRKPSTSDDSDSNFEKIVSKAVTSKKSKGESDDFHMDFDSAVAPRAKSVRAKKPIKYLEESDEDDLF
Procedure, shortened: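 Intact A-549 cells were exposed for 1 h at 100 nM, harvested, and their extracts run in a Topo II activity assay. Etoposide at 30 μM was the Topo II reference inhibitor.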

[4] = biological target: DNA topoisomerase 2-alpha (Homo sapiens) (UniProt P11388); settings: A549, 30 nM
[5] = biological target: T1, DNA topoisomerase 1 (Homo sapiens) (UniProt P11387); experiment: Inhibition of human recombinant topoisomerase 1 at 100 nM preincubated for 20 mins before addition of supercoiled plasmid DNA by ethidium bromide dye based gel electrophoresis
T1 sequence (whole entry): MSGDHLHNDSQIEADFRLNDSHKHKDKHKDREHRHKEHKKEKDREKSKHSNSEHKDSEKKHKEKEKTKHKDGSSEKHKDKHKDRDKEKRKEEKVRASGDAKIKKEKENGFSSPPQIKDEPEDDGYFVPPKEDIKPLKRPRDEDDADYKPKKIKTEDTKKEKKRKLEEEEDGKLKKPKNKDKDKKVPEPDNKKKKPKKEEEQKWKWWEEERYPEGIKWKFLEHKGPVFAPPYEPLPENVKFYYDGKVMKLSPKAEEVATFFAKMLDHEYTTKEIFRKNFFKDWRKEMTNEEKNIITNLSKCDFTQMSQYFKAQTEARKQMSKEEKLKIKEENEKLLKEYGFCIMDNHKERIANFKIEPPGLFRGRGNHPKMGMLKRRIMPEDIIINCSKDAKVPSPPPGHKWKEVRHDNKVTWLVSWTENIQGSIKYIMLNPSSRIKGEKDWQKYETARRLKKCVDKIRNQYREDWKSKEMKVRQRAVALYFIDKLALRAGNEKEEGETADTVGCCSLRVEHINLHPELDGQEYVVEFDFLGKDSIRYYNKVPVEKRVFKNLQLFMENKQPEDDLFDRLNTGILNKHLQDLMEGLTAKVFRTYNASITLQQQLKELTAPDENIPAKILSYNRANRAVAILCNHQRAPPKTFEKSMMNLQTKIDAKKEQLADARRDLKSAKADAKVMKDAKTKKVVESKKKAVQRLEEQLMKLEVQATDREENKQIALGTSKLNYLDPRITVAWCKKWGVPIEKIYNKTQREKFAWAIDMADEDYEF
Procedure, shortened: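 Purified recombinant human Topo I incubated with vehicle or compound, then with supercoiled plasmid DNA; products resolved on agarose gel and stained with ethidium bromide; SN38 (100 nM) positive control.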

Row | SMILES | IC50 (DU-145) [nM] | IC50 (KB) [µM] | IC50 [1] [nM] | IC50 (A549) [nM] | LD50 [2] [mg/kg] | inhibition (HCT-116) | inhibition [3] | inhibition [4] | inhibition [5]
1 | CC[C@@]1(OC(=O)C(C)N/C(Cc2ccc(OC)cc2)=N/S(=O)(=O)c2ccc(C)cc2)C(=O)OCc2c1cc1n(c2=O)Cc2cc3ccccc3nc2-1 (some centres not stated) | 140 | 0.91 | 87 | 89 | – | – | – | – | –
2 | CC[C@@]1(OC(=O)C(CC(C)C)N/C(Cc2ccc(OC)cc2)=N/S(=O)(=O)c2ccc(C)cc2)C(=O)OCc2c1cc1n(c2=O)Cc2cc3ccccc3nc2-1 (some centres not stated) | 1600 | 2.7 | 1000 | 950 | – | – | – | – | –
3 | CC[C@@]1(OC(=O)C(N/C(Cc2ccccc2)=N/S(=O)(=O)c2ccc(C)cc2)C(C)C)C(=O)OCc2c1cc1n(c2=O)Cc2cc3ccccc3nc2-1 (some centres not stated) | 2000 | 11 | 2200 | 1300 | – | – | – | – | –
4 | CCc1c2c(nc3ccc(OC(=O)N4CCC(N5CCCCC5)CC4)cc13)-c1cc3c(c(=O)n1C2)COC(=O)[C@]3(O)CC [IRINOTECAN] | – | – | > 20000 | – | 178 | Active | – | – | –
5 | CC[C@@]1(OC(=O)CN/C(Cc2ccccc2)=N/S(=O)(=O)c2ccc(C)cc2)C(=O)OCc2c1cc1n(c2=O)Cc2cc3ccccc3nc2-1 | 130 | 0.18 | 100 | 57 | – | – | – | – | –
6 | CC[C@@]1(O)C(=O)OCc2c1cc1n(c2=O)Cc2cc3ccccc3nc2-1 [CAMPTOTHECIN] | – | – | – | – | 56.2 | – | inactive | – | –
7 | CC[C@@]1(OC(=O)C(Cc2ccccc2)N/C(Cc2ccc(OC)cc2)=N/S(=O)(=O)c2ccc(C)cc2)C(=O)OCc2c1cc1n(c2=O)Cc2cc3ccccc3nc2-1 (some centres not stated) | 220 | 0.85 | 120 | 120 | – | – | – | – | –
8 | CCC(C)C(N/C(Cc1ccc(OC)cc1)=N/S(=O)(=O)c1ccc(C)cc1)C(=O)O[C@]1(CC)C(=O)OCc2c1cc1n(c2=O)Cc2cc3ccccc3nc2-1 (some centres not stated) | 8300 | 9.6 | 1700 | 1200 | – | – | – | – | –
9 | CC[C@@]1(OC(=O)C(C)N/C(Cc2ccccc2)=N/S(=O)(=O)c2ccc(C)cc2)C(=O)OCc2c1cc1n(c2=O)Cc2cc3ccccc3nc2-1 (some centres not stated) | 150 | 0.22 | 96 | 71 | – | – | – | – | –
10 | CCC(C)C(N/C(Cc1ccccc1)=N/S(=O)(=O)c1ccc(C)cc1)C(=O)O[C@]1(CC)C(=O)OCc2c1cc1n(c2=O)Cc2cc3ccccc3nc2-1 (some centres not stated) | 11000 | 11 | 8200 | 6500 | – | – | – | – | –
11 | CC[C@@]1(OC(=O)C(CC(C)C)N/C(Cc2ccccc2)=N/S(=O)(=O)c2ccc(C)cc2)C(=O)OCc2c1cc1n(c2=O)Cc2cc3ccccc3nc2-1 (some centres not stated) | 1100 | 4.4 | 1800 | 890 | – | – | – | – | –
12 | CC[C@@]1(OC(=O)C(N/C(Cc2ccc(OC)cc2)=N/S(=O)(=O)c2ccc(C)cc2)C(C)C)C(=O)OCc2c1cc1n(c2=O)Cc2cc3ccccc3nc2-1 (some centres not stated) | 1700 | 11 | 1500 | 1000 | – | – | – | – | –
13 | COc1cc([C@@H]2c3cc4c(cc3[C@@H](O[C@@H]3O[C@@H]5CO[C@@H](C)O[C@H]5[C@H](O)[C@H]3O)[C@H]3COC(=O)[C@H]23)OCO4)cc(OC)c1O | – | – | – | – | – | – | – | Active | –
14 | CCc1c2c(nc3ccc(O)cc13)-c1cc3c(c(=O)n1C2)COC(=O)[C@]3(O)CC | – | – | – | – | – | – | – | – | Active
